697 NFkB inh – lowers PMA/ionomycin-induced NF-kB signal in 697 B cells; 697 B-cell NF-kB luciferase reporter, 16 h; inhibition, % at 4 µM; actives 0.33% (n = 330,000); in the data active = inhibition above about 35%
NR2E3 ag-1 – NR2E3 (human) agonism; GST-NR2E3/biotin-RetCOR TR-FRET, 1536-well; inhibition of corepressor binding, % at 4.78 µM; actives 0.12% (n = 320,000); AID 2300;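 active = percent inhibition above the cutoff of mean plus 3 SD of all tested compounds, set per screening campaign, cut at about 20% in these data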
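Format: 1536-well format; test system: GST-NR2E3 and biotin-RetCOR proteins; read-out basis: percent inhibition of TR-FRET ratio; timing: 5 h incubation at 4 °C; detection: time-resolved FRET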
Gli-Sufu antag – blocks Gli-Sufu signaling in a luciferase reporter. actives 0.74% (n = 340,000). Sufu-KO-LIGHT fibroblasts, Gli luciferase reporter luminescence. inhibition, % at 5 µM. AID 588413;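 active = inhibition above about 55%, limit read from the data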
NR2E3 ag-2 – agonists of human NR2E3 nuclear receptor | Q9Y5X4 | actives 0.35% (n = 360,000) | CHO-S Gal4-NCOR/VP16-NR2E3 two-hybrid, luciferase | inhibition of corepressor binding, % at 3.98 µM;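 active = inhibition above the mean of all tested compounds plus 3 SD, cut at about 70% in these data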;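 also: higher means lower luciferase signal from less NR2E3 corepressor binding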
GalR3 antagonist – antagonists of human GalR3 | O60755 | HEK293 GalR3-CNG cAMP membrane potential fluorescence; galR3 body fused to GalR1 C-terminus | inhibition, % at 3 µM | actives 0.44% (n = 360,000) | AID 651719;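 active = inhibition above the screen-wide average plus 3 SD, cut at about 13% in these data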;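 also: forskolin and galanin both at EC90 stimulate the cells; cAMP rise reported by CNG channel membrane potential dye signal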
Target sequence (O60755 1-299 limits assumed): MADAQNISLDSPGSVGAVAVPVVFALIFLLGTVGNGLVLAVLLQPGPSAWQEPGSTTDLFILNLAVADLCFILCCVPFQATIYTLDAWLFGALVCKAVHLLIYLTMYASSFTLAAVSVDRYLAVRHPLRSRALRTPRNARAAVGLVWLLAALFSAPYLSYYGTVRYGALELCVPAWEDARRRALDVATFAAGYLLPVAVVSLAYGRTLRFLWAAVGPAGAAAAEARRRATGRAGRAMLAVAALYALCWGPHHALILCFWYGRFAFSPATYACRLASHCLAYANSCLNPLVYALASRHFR
Jurkat NFkB inh – inhibitors of the PMA/ionomycin-induced NF-kB reporter in Jurkat cells; PMA/ionomycin-induced NF-kB luciferase reporter, luminescence; AID 435003; actives 0.53% (n = 330,000); inhibition, % at 4 µM; in the data active = inhibition above about 50%
Gli-Sufu confirm – Gli-SUFU antagonism confirmation, single concentration; shares compounds with Gli-Sufu antag; Sufu-KO-LIGHT cells, Gli luciferase reporter, luminescence; inhibition, % at 5 µM; actives 40% (n = 2,500); AID 602428;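 active = mean inhibition at 5 µM reaching about 45%, limit read from the data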
Gli cytotox – cytotoxic in Gli-SUFU antagonist counter-screen. cytotoxicity, % at 5 µM. shares compounds with Gli-Sufu antag. Sufu-KO-LIGHT cells cytotoxicity, ATP luminescence. actives 32% (n = 2,500). AID 651994;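 active = mean cytotoxicity at 5 µM above about 25%, limit read from the data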;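 also: cells exposed to compound overnight for roughly 16 to 18 hours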
Wnt3a counter – counter-screen for Gli-SUFU antagonists: Wnt3a reporter inhibition; inhibition, % at 6.25 µM; shares compounds with Gli-Sufu antag; actives 20% (n = 2,500); Wnt-LIGHT cells, Wnt3a-driven luciferase reporter, luminescence;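 active = mean inhibition above about 25%, limit read from the data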
Of the large screens only hits and unclear results are named; the others gave an inactive call (follow-up assays come after a bar, where shown). Only some compounds are listed: those with a hit (about 1.8% of all), similar ones and a draw of the others.

COc1ccc(C)cc1NC(=O)CCN1CCN(c2ccccc2F)CC1	Gli-Sufu antag 58.8 | Gli-Sufu confirm inactive | Gli cytotox inactive | Wnt3a counter inactive
CCCCNCCCOc1ccc(C)cc1Br	Gli-Sufu antag 67 | Gli-Sufu confirm inactive | Gli cytotox inactive | Wnt3a counter inactive
CC(=O)OCC1=C(C(=O)O)N2C(=O)C(NC(=O)c3ccc(COc4ccc(Cl)cc4)o3)C2SC1 (stereo not drawn)	none | Gli-Sufu confirm inactive | Gli cytotox inactive | Wnt3a counter inactive
CCOc1ccc(NCC(=O)c2ccc(C)cc2)cc1	Gli-Sufu antag 61 | Gli-Sufu confirm inactive | Gli cytotox inactive | Wnt3a counter inactive
CC1Cc2ccccc2N1CC(=O)Nc1cc(S(=O)(=O)N2CCOCC2)ccc1Cl (stereo not drawn)	none (no result: 697 NFkB inh, NR2E3 ag-1, Gli-Sufu antag, Jurkat NFkB inh)
CCOc1ncccc1C(=O)Nc1cccc(Cl)c1Cl	none
CCN(CC)c1ccc(CNc2nc3ccccc3n2CCN2CCCCC2)cc1	Gli-Sufu antag 67 | Gli-Sufu confirm inactive | Gli cytotox inactive | Wnt3a counter inactive
CCCOc1nc2c(c(=O)n(C)c(=O)n2C)n1Cc1cccc2ccccc12	Gli-Sufu antag 57 | Gli-Sufu confirm 58 | Gli cytotox 40 | Wnt3a counter inactive
Cc1oc(-c2ccccc2)cc1C(N)=O	Gli-Sufu antag 100 | Gli-Sufu confirm inactive | Gli cytotox inactive | Wnt3a counter inactive
O=C(NCc1n[nH]c(=S)n1-c1ccc(Br)cc1)c1cccs1	none
CC1(NC(=O)Cn2cc(C(F)(F)F)ccc2=O)CCS(=O)(=O)C1 (stereo not drawn)	none
COc1ccc(CNc2nc3ccccc3n2CCN2CCCCC2)cc1	none
O=C(CNC(=O)c1ccccc1Cl)NCCc1cccs1	none (no result: NR2E3 ag-1)
Cc1ccc(C)c(N2CCN(c3nc4ccccc4c(=O)n3Cc3ccccc3)CC2)c1	none | Gli-Sufu confirm inactive | Gli cytotox inactive | Wnt3a counter inactive
Brc1ccccc1-c1nc2c3ccccc3ncn2n1	none
Cc1cc(C)cc(N2CCCn3c2nc2c3c(=O)n(CC(=O)OCc3ccccc3)c(=O)n2C)c1	none (no result: GalR3 antagonist)
Cc1cc(C)c(S(=O)(=O)N2CCN(C(=O)C3CCCO3)CC2)c(C)c1 (stereo not drawn)	Gli-Sufu antag 57.8 | Gli-Sufu confirm inactive | Gli cytotox inactive | Wnt3a counter inactive
COc1cccc(OC)c1/C(O)=C(\C#N)c1nc2ccccc2[nH]1	none | Gli-Sufu confirm inactive | Gli cytotox inactive | Wnt3a counter inactive
CN1CCN(/N=C/c2nc(-c3ccccc3)n3ccccc23)CC1	none | Gli-Sufu confirm inactive | Gli cytotox inactive | Wnt3a counter inactive
COc1ccc(S(=O)(=O)N2CCOCC2)cc1C(=O)N1CCCC1	Gli-Sufu antag 61 | Gli-Sufu confirm inactive | Gli cytotox inactive | Wnt3a counter inactive
CSc1ccccc1C(=O)C1CCCN(C(=O)CCc2cccnc2)C1 (stereo not drawn)	none
O=C(Cc1cccs1)Nc1ccc2c(c1)C(=O)OC2	Gli-Sufu antag 99.0 | Gli-Sufu confirm inactive | Gli cytotox inactive | Wnt3a counter inactive
CCOc1ccc(N(CC(=O)Nc2ccccc2OC)S(=O)(=O)c2ccccc2)cc1	none (no result: NR2E3 ag-1) | Gli-Sufu confirm 47 | Gli cytotox 60 | Wnt3a counter inactive
O=C(c1ccccc1)N1CCN(CC#Cc2ccccc2)CC1	Gli-Sufu antag 99 | Gli-Sufu confirm inactive | Gli cytotox inactive | Wnt3a counter inactive

From PubChem
